The results in this text go back to ChEMBL document CHEMBL1128671, “New (2-methoxyphenyl)piperazine derivatives as 5-HT1A receptor ligands with reduced alpha 1-adrenergic activity. Synthesis and structure-affinity relationships” (J Med Chem, 1995).

Some results are limits rather than exact numbers.

Assay [1] deals with T1, 5-hydroxytryptamine receptor 1A (Rattus norvegicus, UniProt P19327).
T1 sequence (P19327 whole entry): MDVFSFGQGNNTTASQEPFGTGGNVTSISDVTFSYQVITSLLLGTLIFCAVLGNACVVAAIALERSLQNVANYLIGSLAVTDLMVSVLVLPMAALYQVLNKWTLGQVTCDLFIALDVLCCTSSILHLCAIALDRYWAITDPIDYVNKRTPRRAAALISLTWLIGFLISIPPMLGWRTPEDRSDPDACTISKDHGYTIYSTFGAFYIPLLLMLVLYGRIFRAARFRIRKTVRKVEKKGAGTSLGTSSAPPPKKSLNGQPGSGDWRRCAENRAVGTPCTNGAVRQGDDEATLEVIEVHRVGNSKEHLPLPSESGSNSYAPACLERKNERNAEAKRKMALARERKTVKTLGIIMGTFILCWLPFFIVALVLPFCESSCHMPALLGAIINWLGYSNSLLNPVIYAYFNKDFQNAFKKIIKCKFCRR
Put plainly: In vitro ability to displace [3H]8-OH-DPAT from 5-hydroxytryptamine 1A receptor sites of rat brain cortex. The method in brief:
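Male Wistar rat cerebral cortex membranes in 50 mM Tris-HCl with 4 mM CaCl2, 0.1% ascorbate and 10 μM pargyline. Nonspecific binding defined with 10 μM 5-HT. Read by filtration and scintillation counting. Twelve displacer concentrations, triplicate samples, two experiments. IC50/Ki obtained by nonlinear regression.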

Assay [2] deals with Adrenergic receptor alpha-1 (Oryctolagus cuniculus). Put plainly: Antagonistic activity at Alpha-1 adrenergic receptor was performed on ring segments of rabbit thoracic aorta contracted by noradrenaline.

In general, Ki refers to the equilibrium dissociation constant of an inhibitor or competing ligand from its target. Molecule `COc1ccccc1N1CCN(CCCCNC(=O)c2sccc2C)CC1` returned a Ki in assay [1] of 1.53 nM. In turn, `COc1ccccc1N1CCN(CCCCNC(=O)C2CC3CCC2C3)CC1` (stereo not given) registered an inhibition constant (Ki) in assay [1] of 0.23 nM.

Broadly, the pA2 is a measure of antagonist potency on a negative log scale. A higher pA2 goes with higher antagonist potency. With `COc1ccccc1N1CCN(CCCCNC(=O)C2CC3C=CC2C3)CC1` (stereo not given), the affinity in assay [1], expressed as Ki, was 0.38 nM. In assay [2], this molecule returned a pA2 of 8.53. On to `COc1ccccc1N1CCN(CCNC(=O)c2ccc(C)s2)CC1`, for which the affinity in assay [1] corresponds to a Ki of 2.29 nM. This counts as single-digit nanomolar. In turn, `COc1ccccc1N1CCN(CCNC(=O)c2sccc2C)CC1` returned an inhibition constant (Ki) in assay [1] of 3.09 nM. Same read-out and setting: as for `COc1ccccc1N1CCN(CCCCNC(=O)Cc2ccsc2)CC1`, the figure is 17.5 nM.

The molecule `COc1ccccc1N1CCN(CCCNC(=O)c2ccc[nH]2)CC1` registered an inhibition constant (Ki) in assay [1] of 201 nM. For the molecule `COc1ccccc1N1CCN(CCCCNC(=O)c2ccc(C)s2)CC1`, in assay [1], the Ki stood at 3.8 nM. The pA2 in assay [2] was under 7. Turning to `COc1ccccc1N1CCN(CCCCNC(=O)c2sccc2Cl)CC1`, the Ki in assay [1] stood at 3.34 nM.

As for `COc1ccccc1N1CCN(CCCCNC(=O)c2cccs2)CC1`, the inhibition constant Ki in assay [1] stood at 2.34 nM. In assay [2], this molecule returned a pA2 of 9.16. As for `COc1ccccc1N1CCN(CCCCNC(=O)c2cccn2C)CC1.O=C(O)/C=C/C(=O)O`, the Ki in assay [1] stood at 0.74 nM. In assay [2], this molecule showed a pA2 of 7.72.

With `COc1ccccc1N1CCN(CCCCNC(=O)c2sccc2OC)CC1`, the Ki in assay [1] was 32.1 nM. `COc1ccccc1N1CCN(CCNC(=O)Cc2ccsc2)CC1`: the inhibition constant Ki in assay [1] was determined as 32.3 nM. On to `COc1ccccc1N1CCN(CCNC(=O)C2CC3CCC2C3)CC1` (stereo not given), for which the Ki in assay [1] was 0.12 nM. Regarding `COc1ccccc1N1CCN(CCCCNC(=O)C2CCC3CCCC32)CC1` (stereo not given), the inhibition constant Ki in assay [1] came out at 0.63 nM. Compared with the last molecule, the Ki is about 5.2-fold higher.

Molecule `COc1ccccc1N1CCN(CCCCNC(=O)C2CCCC2)CC1` yielded an inhibition constant Ki in assay [1] of 1.88 nM. This Ki lies about 3-fold higher than the previous one. As for `COc1ccccc1N1CCN(CCNC(=O)C2CCCC2)CC1`, the Ki in assay [1] was determined as 4.68 nM.

In assay [1], `COc1ccccc1N1CCN(CCCCNC(=O)c2cccnc2)CC1` yielded an inhibition constant Ki of 25.2 nM.

The molecule `COc1ccccc1N1CCN(CCNC(=O)C2CC3C=CC2C3)CC1` (stereo not given) returned an inhibitory constant (Ki) in assay [1] of 0.27 nM. Regarding `COc1ccccc1N1CCN(CCCNC(=O)c2cccnc2)CC1`, in assay [1], the affinity, expressed as Ki, was 321 nM. `COc1ccccc1N1CCN(CCNC(=O)C2CCC3CCCC32)CC1` (stereo not given) showed a Ki in assay [1] of 0.24 nM. This Ki is about 1300-fold lower than that of the molecule before.

In assay [1], `COc1ccccc1N1CCN(CCNC(=O)c2cccnc2)CC1` showed a Ki of 362 nM. Against the preceding molecule, the Ki is about 1500-fold higher. Consider `COc1ccccc1N1CCN(CCNC(=O)c2ccsc2)CC1`, for which, in assay [1], the Ki turned out to be 6.83 nM. This molecule gave a pA2 in assay [2] of under 7. In assay [1], `COc1ccccc1N1CCN(CCCCNC(=O)c2ccc[nH]2)CC1` came in with an inhibition constant (Ki) of 12.5 nM. In assay [1], `COc1ccccc1N1CCN(CCNC(=O)c2ccc[nH]2)CC1` showed an inhibition constant (Ki) of 20.3 nM. Take `COc1ccccc1N1CCN(CCCNC(=O)C2CCC3CCCC32)CC1` (stereo not given): the Ki in assay [1] is 11.6 nM. Against the preceding molecule, the Ki is about 1.8-fold lower. The molecule `COc1ccccc1N1CCN(CCCCNC(=O)c2ccsc2)CC1` registered a Ki in assay [1] of 2.2 nM.

As for `COc1ccccc1N1CCN(CCNC(=O)c2cccn2C)CC1`, the affinity in assay [1] corresponds to a Ki of 1.19 nM. In assay [2], the pA2 is under 7. As to `COc1ccccc1N1CCN(CCCCNC(=O)c2ccco2)CC1`, in assay [1], the affinity, expressed as Ki, was 55.7 nM. This counts as double-digit nanomolar.
